Assay results reported in ChEMBL document CHEMBL1139970, “3,4-Dihydro-2H-benzo[1,4]oxazine derivatives as 5-HT6 receptor antagonists” (Bioorg Med Chem Lett, 2007).

How the values were obtained:
[1] = target: 5-hydroxytryptamine receptor 6 (Homo sapiens, UniProt P50406); test: Displacement of [3H]LSD from human recombinant 5HT6 receptor expressed in HEK293 cells; assay type: cell-based
Summary of the method: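 Competition binding against [3H]LSD, run at 37 °C on HEK293 cells expressing recombinant human 5-HT6 receptor. Affinity is expressed as pKi, with standard deviation of the pKi estimates 0.05–0.3.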

[2] = target: T1, hERG (KCNH2) (Homo sapiens, UniProt Q12809); test: Inhibition of hERG current at 1 uM by patch clamp electrophysiology assay; assay type: toxicity
Summary of the method: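 Conventional patch-clamp electrophysiology measuring inhibition of hERG outward current at a single test concentration. Baseline set to 0%; mean with SEM from n = 2 cells.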

[3] = Ratio of drug level in brain to plasma in rat at 2 mg/kg, iv after 1 hr; assay type: ADME, organism-based; design: dose 2 mg/kg, route intravenous
Summary of the method: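 Rats received a single intravenous 2 mg/kg dose. At 1 h post-dose, drug levels in whole brain homogenate and plasma were quantified by HPLC–MS/MS, and the brain-to-plasma ratio was calculated.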

[4] = target: T1, hERG (KCNH2); test: Inhibition of hERG current by patch clamp electrophysiology assay; assay type: toxicity

T1 sequence (Q12809 whole entry): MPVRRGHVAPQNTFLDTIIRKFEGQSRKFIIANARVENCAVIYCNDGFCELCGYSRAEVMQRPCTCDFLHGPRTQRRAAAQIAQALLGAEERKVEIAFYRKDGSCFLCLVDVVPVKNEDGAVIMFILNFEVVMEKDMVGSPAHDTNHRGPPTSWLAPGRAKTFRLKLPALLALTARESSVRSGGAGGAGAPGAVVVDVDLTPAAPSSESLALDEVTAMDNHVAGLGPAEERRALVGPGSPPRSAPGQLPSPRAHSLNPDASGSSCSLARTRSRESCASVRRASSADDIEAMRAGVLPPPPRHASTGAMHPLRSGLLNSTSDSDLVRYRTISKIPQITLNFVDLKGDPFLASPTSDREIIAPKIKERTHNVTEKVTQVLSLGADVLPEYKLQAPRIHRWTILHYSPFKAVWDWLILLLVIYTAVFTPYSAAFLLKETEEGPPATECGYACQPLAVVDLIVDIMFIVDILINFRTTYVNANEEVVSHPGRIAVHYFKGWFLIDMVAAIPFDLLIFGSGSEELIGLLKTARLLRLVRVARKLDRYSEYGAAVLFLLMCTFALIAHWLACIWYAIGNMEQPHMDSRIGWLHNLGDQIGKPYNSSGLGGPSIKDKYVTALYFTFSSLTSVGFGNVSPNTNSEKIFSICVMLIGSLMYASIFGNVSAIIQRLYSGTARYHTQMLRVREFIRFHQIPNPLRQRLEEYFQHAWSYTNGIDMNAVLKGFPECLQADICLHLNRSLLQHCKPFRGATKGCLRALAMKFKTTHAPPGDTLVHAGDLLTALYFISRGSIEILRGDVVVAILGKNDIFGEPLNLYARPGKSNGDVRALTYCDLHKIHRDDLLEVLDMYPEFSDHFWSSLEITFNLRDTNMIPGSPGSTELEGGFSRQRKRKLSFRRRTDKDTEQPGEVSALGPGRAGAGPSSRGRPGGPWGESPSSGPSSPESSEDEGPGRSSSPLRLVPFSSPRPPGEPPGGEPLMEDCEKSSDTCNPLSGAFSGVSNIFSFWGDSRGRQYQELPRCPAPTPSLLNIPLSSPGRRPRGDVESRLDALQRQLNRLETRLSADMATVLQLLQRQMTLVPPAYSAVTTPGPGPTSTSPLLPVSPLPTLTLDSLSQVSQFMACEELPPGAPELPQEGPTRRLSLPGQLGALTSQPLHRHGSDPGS
5-hydroxytryptamine receptor 6, sequence (P50406 whole entry): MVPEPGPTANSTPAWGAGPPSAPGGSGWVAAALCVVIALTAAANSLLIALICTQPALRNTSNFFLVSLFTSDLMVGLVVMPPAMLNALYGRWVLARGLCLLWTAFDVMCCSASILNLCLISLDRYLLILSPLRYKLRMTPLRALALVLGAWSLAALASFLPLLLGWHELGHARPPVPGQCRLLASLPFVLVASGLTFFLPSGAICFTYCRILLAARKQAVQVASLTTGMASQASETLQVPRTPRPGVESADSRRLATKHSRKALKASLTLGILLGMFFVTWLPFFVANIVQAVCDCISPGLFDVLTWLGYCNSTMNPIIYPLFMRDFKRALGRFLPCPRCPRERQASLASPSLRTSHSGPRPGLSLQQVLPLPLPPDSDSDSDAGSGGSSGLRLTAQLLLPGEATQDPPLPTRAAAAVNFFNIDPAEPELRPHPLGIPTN

Compound	Ki [1]	inhibition at 1 µM [2]	Kp at 1 h [3]	IC20 [4]
O=S(=O)(c1ccccc1)N1CCOc2c(N3CCNCC3)cccc21	12.6 nM			
O=S(=O)(c1ccccc1F)N1CCOc2c(N3CCNCC3)cccc21		9.9%	1.8	2200 nM
O=S(=O)(c1cccc(Cl)c1)N1CCOc2c(N3CCNCC3)cccc21	2 nM		1.4	
O=S(=O)(c1cccc(F)c1)N1CCOc2c(N3CCNCC3)cccc21	10 nM			
CS(=O)(=O)Nc1cccc(S(=O)(=O)N2CCOc3c(N4CCNCC4)cccc32)c1	200 nM			
CS(=O)(=O)c1ccccc1S(=O)(=O)N1CCOc2c(N3CCNCC3)cccc21	316 nM			
O=S(=O)(c1cccc2cccnc12)N1CCOc2c(N3CCNCC3)cc(Cl)cc21	0.631 nM			
Cc1cc(N2CCNCC2)c2c(c1)N(S(=O)(=O)c1ccccc1F)CCO2	0.398 nM	26.5%		
Cc1cc(N2CCNCC2)c2c(c1)N(S(=O)(=O)c1ccccc1C#N)CCO2	2 nM	14.2%		
O=S(=O)(c1ccccc1F)N1CCOc2c(N3CCNCC3)cc(F)cc21	0.631 nM	26%		
O=S(=O)(c1ccccc1F)N1CCOc2c(N3CCNCC3)cc(Cl)cc21	0.398 nM	45.2%	2.7	
COc1cc(N2CCNCC2)c2c(c1)N(S(=O)(=O)c1ccccc1)CCO2	0.398 nM	34%	0.8	
CC(C)(C)c1cc(N2CCNCC2)c2c(c1)N(S(=O)(=O)c1ccccc1F)CCO2	7.94 nM			
Nc1ccc(S(=O)(=O)N2CCOc3c(N4CCNCC4)cc(F)cc32)cc1	1.26 nM			
CC1(C)CN(S(=O)(=O)c2ccccc2F)c2cccc(N3CCNCC3)c2O1	0.316 nM			
Nc1cccc2c1OCCN2S(=O)(=O)c1ccccc1F	631 nM			
Cc1cc(N2CC(C)NC(C)C2)c2c(c1)N(S(=O)(=O)c1ccc(Cl)cc1)CCO2 (stereo not given)	39.8 nM			
CC1(C)CN(S(=O)(=O)c2ccccc2)c2cc(F)cc(C3CCNCC3)c2O1	3.98 nM			
CN(C)CCNc1cccc2c1OC(C)(C)CN2S(=O)(=O)c1cccc(F)c1	126 nM			
Cc1cc(N2CCNCC2)c2c(c1)N(S(=O)(=O)c1ccccc1)CCO2	2.51 nM	23.2%	1	
COc1cc(N2CCNCC2)c2c(c1)N(S(=O)(=O)c1ccccc1F)CCO2	0.158 nM			
O=S(=O)(c1ccccc1F)N1CC2(CCC2)Oc2c(N3CCNCC3)cccc21	0.631 nM			
O=S(=O)(c1ccccc1)N1CCOc2c(N3CCCNCC3)cc(Cl)cc21	3.98 nM			
O=S(=O)(c1ccccc1Cl)N1CCOc2c(N3CCNCC3)cccc21	3.16 nM	28.2%	1.6	
O=S(=O)(c1cccc2ccccc12)N1CCOc2c(N3CCNCC3)cc(Cl)cc21	0.794 nM			
CC1(C)CN(S(=O)(=O)c2cccc(F)c2)c2cc(F)cc(C3CCNCC3)c2O1	5.01 nM			
